Experimental data published in publication PMC7445463 (Diabetologia, 2020).

Experiments:
neprilysin [1] = molecular target: neprilysin (Mus musculus, UniProt Q61391); assay: Exogenous glucagon after sacubitril in mice; assay type: in vivo; conditions: 0.7 nmol/g; glucagon 96 ng/g; n=10
C2C12 murine myotubes = assay: ATPγS glucose uptake; assay type: cell-based; conditions: 100 μM
[2] = test system: differentiated adipocytes (wild type); assay: Adipocyte glucose uptake after dexamethasone; assay type: cell-based, human; conditions: 0.3 μM/24 h; WT cultures; n=6
[3] = test system: obese men without diabetes; assay: FLT-PET/MRI and pancreatic enzymes during liraglutide; assay type: in vivo, human
Rev-erbα = Rev-erbα agonist and antagonist in beta cells and human islets; assay type: cell-based
Outline: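 Cells used were rat INS-1E, human EndoC-βH1 and human islets. Rev-erbα was modulated with agonist, antagonist or siRNA knock-down. Stress was glucotoxicity (INS-1E, EndoC-βH1) or cytokines (INS-1E, human islets). Glucose-induced insulin secretion was read by HTRF, apoptosis as cleaved caspase-3, and Rev-erbα protein by western blot.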

Notch pathway = assay: PHA-activated co-cultures of obASCs and MNCs; assay type: cell-based, human; conditions: PHA-activated obASC/MNC co-cultures
Outline: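 Human obese adipose-derived stem cells were co-cultured with mononuclear cells under phytohemagglutinin A activation, with or without the Notch inhibitor DAPT. Separately, the stem cells were transfected or not with Dner-targeting siRNA. Cytokine secretion into the medium was measured by ELISA, and expression by RT-qPCR.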

Arrb2+/+ beta cells = assay: F-actin depolymerisation, phalloidin staining; assay type: cell-based, mouse; conditions: 1μmol/l
Outline: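 F-actin depolymerisation assessed by Alexa Fluor 488-conjugated phalloidin staining. FAK phosphorylation assessed by immunofluorescence.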

adiponectin receptor = assay: HFD-fed DBA/2J mice with AdipoRon, 9 weeks; assay type: in vivo, mouse; conditions: HFD supplemented with AdipoRon
[4] = Intrajejunal metformin with or without bile exclusion or TCA, T2DM; assay type: in vivo, human; conditions: metformin with TCA 4 g supplementation; endogenous bile included
Piezo1 [5] = molecular target: Piezo1 (Mus musculus, UniProt E2JF22); assay: In situ pancreas perfusion, insulin secretion
Chain of Piezo1 (Mus musculus, UniProt E2JF22) (E2JF22 whole entry, the tested form may be a part): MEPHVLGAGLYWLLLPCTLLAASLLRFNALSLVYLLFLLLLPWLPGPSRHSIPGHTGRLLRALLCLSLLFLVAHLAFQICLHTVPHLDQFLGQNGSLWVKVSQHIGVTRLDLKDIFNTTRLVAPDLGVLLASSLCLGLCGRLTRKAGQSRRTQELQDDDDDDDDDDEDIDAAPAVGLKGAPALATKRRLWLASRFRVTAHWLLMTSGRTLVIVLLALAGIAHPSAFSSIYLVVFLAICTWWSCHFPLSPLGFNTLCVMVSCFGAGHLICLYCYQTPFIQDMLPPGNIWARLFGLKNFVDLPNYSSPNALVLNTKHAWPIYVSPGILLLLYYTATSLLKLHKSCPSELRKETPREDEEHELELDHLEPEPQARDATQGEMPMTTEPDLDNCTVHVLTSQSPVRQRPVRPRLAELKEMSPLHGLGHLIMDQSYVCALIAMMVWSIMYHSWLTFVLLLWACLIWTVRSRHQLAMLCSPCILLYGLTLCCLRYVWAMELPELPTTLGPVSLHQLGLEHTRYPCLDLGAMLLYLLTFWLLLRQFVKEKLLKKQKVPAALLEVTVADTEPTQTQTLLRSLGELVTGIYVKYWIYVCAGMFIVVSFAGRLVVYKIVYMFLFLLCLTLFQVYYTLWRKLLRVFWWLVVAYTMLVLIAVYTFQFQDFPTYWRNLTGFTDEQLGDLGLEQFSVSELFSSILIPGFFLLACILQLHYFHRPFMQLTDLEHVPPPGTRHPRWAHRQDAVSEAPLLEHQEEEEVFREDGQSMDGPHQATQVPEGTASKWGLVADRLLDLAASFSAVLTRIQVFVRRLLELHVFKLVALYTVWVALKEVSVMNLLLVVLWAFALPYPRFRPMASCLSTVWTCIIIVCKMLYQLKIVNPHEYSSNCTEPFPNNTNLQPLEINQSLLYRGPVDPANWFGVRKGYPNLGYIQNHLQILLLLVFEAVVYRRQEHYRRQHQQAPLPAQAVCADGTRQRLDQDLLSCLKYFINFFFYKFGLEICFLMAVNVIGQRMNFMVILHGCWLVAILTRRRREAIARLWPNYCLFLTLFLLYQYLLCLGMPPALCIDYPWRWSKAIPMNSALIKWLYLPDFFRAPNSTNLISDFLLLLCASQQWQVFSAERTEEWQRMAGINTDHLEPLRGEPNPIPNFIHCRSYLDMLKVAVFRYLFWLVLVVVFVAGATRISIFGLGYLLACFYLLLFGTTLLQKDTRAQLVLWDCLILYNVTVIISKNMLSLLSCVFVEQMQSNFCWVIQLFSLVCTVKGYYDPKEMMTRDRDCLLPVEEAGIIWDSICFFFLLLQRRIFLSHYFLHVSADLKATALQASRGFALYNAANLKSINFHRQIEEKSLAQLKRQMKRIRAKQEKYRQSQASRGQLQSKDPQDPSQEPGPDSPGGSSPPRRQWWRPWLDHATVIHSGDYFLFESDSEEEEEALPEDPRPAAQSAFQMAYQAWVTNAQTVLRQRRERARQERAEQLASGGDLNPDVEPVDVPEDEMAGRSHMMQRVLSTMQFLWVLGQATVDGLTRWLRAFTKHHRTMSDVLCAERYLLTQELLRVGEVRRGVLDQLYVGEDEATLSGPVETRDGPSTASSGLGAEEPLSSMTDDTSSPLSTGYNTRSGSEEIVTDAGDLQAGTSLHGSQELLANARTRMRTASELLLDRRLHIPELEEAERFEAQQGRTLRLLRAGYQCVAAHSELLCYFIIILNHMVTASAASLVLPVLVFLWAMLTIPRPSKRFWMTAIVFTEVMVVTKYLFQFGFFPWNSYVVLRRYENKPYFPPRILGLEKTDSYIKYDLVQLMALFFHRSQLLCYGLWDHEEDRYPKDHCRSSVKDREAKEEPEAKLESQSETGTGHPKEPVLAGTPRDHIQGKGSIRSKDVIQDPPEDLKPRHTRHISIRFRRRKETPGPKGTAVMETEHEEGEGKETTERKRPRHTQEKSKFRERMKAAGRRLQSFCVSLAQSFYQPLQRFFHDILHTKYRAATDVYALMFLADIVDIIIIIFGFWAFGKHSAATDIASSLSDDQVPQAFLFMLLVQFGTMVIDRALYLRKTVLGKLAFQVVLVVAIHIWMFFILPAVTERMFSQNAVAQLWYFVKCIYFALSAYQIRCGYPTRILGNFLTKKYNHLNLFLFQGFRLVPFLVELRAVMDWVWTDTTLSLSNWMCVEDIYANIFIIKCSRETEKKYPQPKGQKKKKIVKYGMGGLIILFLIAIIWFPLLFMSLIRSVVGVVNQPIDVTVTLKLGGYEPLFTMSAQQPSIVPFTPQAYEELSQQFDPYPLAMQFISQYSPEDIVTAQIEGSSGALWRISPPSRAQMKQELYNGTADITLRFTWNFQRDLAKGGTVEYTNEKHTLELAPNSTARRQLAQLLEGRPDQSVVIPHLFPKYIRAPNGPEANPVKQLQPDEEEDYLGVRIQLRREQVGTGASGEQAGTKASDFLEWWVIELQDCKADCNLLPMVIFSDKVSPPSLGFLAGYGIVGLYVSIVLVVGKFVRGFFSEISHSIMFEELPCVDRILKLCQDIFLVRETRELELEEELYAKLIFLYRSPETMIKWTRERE
Outline: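 Mice were β-cell-specific Piezo1 knockouts (RIP-Cre+Piezo1f/f). Insulin secretion was measured by in situ pancreas perfusion.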

[6] = Brain insulin sensitivity by fMRI with intranasal insulin, prediabetes; assay type: in vivo, human; conditions: 25 mg qd, 8 weeks
[7] = Empagliflozin 24 weeks in T2DM and HFpEF; assay type: in vivo, human; conditions: after 24 weeks; baseline 126
[8] = db/db mice, empagliflozin alone or with linagliptin, 8 weeks; assay type: in vivo, mouse; conditions: 10 mg/kg (of each)
Outline: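 Male 8-week-old db/db mice (BKS.Cg-Dock7m+/+Leprdb/J) received vehicle, SGLT2 inhibitor 10 mg/kg, or SGLT2 inhibitor plus DPP4 inhibitor (10 mg/kg each) for 8 weeks. Heterozygous db/+ mice served as non-diabetic controls. Plasma glucose, fructosamine, glycated albumin and urinary albumin-to-creatinine ratio were measured at weeks 0 and 8.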

[9] = test system: patients with type 2 diabetes; assay: Network meta-analysis of antidiabetic medications on blood pressure; parameters: species or system human
[10] = HFD-induced obese mice, empagliflozin 8 weeks; assay type: in vivo, mouse; parameters: AUC glucose / AUC insulin: unit not given beside the values
CAROLINA trial = assay type: in vivo, human; conditions: 5 mg; regardless of age group
[11] = test system: human retinal endothelial cells (hRECs); assay: MGO exposure of human retinal endothelial cells; assay type: cell-based; conditions: 500μM, 72h
[12] = iv bolus of purified MGO in mice, immune cell numbers; assay type: in vivo, mouse
Piezo1 [13] = molecular target: Piezo1 (Homo sapiens, UniProt Q92508); assay: Ca2+ imaging in human β-cells; assay type: cell-based
Chain of Piezo1 (Homo sapiens, UniProt Q92508) (Q92508 whole entry): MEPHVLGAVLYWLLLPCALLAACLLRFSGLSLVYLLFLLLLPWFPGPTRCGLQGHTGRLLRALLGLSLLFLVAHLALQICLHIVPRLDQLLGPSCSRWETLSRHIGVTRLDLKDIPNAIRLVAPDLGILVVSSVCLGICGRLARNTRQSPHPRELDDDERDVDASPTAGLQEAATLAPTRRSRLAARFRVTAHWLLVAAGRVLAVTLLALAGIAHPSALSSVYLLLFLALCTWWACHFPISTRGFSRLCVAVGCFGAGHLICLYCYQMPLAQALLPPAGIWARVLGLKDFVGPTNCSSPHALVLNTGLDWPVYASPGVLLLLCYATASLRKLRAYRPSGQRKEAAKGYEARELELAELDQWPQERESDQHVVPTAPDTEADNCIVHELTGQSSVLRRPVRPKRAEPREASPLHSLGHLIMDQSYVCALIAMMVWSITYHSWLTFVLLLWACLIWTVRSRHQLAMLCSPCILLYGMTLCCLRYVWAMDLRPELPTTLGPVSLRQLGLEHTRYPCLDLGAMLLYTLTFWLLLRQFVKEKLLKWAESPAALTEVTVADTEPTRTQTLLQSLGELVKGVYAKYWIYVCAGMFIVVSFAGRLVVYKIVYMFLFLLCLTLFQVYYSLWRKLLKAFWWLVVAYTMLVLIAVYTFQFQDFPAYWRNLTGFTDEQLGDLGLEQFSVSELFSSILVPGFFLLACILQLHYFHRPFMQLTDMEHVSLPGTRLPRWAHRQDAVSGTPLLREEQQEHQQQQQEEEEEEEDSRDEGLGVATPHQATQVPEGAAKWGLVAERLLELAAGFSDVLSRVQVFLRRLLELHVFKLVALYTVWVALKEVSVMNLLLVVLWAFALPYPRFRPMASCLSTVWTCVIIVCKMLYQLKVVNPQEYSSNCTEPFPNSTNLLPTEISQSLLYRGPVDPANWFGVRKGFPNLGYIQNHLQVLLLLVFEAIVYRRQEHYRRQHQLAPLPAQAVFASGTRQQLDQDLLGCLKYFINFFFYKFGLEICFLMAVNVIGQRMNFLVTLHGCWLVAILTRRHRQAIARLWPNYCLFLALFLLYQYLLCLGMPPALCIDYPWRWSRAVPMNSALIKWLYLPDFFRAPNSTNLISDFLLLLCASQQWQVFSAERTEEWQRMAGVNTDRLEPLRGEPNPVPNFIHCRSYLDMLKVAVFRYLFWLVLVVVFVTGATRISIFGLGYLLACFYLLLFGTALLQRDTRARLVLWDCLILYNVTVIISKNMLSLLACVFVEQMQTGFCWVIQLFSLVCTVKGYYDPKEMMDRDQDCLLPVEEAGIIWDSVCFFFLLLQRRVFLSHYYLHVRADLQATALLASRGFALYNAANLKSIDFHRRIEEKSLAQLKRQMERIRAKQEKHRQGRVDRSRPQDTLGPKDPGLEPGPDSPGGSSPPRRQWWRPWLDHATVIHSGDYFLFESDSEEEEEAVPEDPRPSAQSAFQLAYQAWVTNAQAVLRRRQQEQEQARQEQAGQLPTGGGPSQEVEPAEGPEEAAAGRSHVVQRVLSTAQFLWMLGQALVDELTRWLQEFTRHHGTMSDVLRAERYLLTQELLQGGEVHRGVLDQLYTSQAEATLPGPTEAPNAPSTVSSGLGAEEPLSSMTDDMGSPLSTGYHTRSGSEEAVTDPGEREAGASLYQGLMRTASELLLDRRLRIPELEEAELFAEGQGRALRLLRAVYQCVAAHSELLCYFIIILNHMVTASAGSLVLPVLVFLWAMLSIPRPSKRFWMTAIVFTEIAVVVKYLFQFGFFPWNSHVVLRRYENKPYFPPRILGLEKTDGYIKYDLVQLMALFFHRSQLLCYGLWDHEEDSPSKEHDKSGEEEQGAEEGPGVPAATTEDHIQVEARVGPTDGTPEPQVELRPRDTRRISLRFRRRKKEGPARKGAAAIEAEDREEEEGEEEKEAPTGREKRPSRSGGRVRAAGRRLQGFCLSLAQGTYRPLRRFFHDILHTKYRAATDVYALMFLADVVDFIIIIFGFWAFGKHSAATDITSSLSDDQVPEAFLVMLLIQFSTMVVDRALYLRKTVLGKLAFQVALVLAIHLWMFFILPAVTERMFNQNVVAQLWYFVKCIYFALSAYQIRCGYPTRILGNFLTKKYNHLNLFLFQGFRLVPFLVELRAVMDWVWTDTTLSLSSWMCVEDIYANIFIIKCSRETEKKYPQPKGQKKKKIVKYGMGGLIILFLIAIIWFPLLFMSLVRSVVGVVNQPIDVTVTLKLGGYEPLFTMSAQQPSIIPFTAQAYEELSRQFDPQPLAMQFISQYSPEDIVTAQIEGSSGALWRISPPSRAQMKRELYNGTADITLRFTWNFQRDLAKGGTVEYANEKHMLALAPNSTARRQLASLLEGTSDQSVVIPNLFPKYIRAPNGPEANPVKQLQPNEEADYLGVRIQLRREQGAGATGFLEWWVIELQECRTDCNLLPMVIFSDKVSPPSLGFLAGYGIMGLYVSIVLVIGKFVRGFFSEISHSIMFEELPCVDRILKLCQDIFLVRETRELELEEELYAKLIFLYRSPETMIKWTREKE
Outline: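 Human β-cells loaded for Ca2+ imaging. Amplitude of glucose-induced [Ca2+]i oscillations recorded with and without a Piezo1-inhibiting test compound.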

[14] = ACCORD trial, cardiovascular autonomic neuropathy; assay type: in vivo, human; conditions: 95%CI 0.78 - 1.07
[15] = 1.5 mg once weekly; 95% CI 0.79, 0.99; cited from earlier work
[16] = 4-week treatment of DIO mice, body weight loss; assay type: in vivo, mouse; conditions: s.c., 4 weeks, human equivalent doses
[17] = test system: Primary human retinal microvascular endothelial cells (ACBRI-181); assay: DMOG chemical hypoxia model; assay type: cell-based; conditions: DHA 50μM, AICAR 0.5mM; DMOG 400 μM 24h
Outline: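 Primary human retinal microvascular endothelial cells (passage 6–8) grown in endothelial growth medium with 10% FBS. At 70% confluence, exposed 24 h to DMOG 400 μM with or without AICAR 0.5 mM or DHA 50 μM. HIF-1α, HIF-2α, VEGF, ZO-1 and vimentin assessed by immunofluorescence, plus a cell migration assay. AMPK activity by western blot.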

[18] = EVOLVE study, insulin detemir in pregnancy; assay type: in vivo, human; conditions: 727 vs 730 women
Outline: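 […] in women with pre-existing diabetes comparing the test basal insulin with another basal insulin. The primary endpoint was the number of women completing ≥22 weeks of gestation without major congenital malformations, perinatal death or neonatal death. It was analysed as crude and adjusted risk difference between treatment groups.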

CREDENCE trial = assay type: in vivo, human
[19] = test system: patients with type 2 diabetes and CKD; assay: CREDENCE acute eGFR decline; assay type: in vivo, human; conditions: week 3
[20] = 6 weeks
[21] = i.v. beta-hydroxybutyrate infusion crossover study, T2D; assay type: in vivo, human
neprilysin [22] = molecular target: neprilysin (Homo sapiens, UniProt P08473); assay: Mixed meal after single dose sacubitril/valsartan, healthy males; assay type: in vivo; conditions: 194 mg sacubitril / 206 mg valsartan single dose

CCOC(=O)[C@H](C)C[C@@H](Cc1ccc(-c2ccccc2)cc1)NC(=O)CCC(=O)O [Sacubitril, sacubitril]
increase of exogenous glucagon levels (iAUC0-60 min) (neprilysin [1]): 1.9 fold

Nc1ncnc2c1ncn2[C@@H]1O[C@H](CO[P@](=O)(O)O[P@](=O)(O)O[P@@](=O)(O)S)[C@@H](O)[C@H]1O [ATPγS]
glucose uptake (C2C12 murine myotubes): increased glucose uptake

C[C@@H]1C[C@H]2[C@@H]3CCC4=CC(=O)C=C[C@]4(C)[C@@]3(F)[C@@H](O)C[C@]2(C)[C@@]1(O)C(=O)CO [dexamethasone]
reduction of basal and insulin-stimulated glucose uptake [2]: ~ 50%

CCCCCCCCCCCCCCCC(=O)N[C@@H](CCC(=O)NCCCC[C@H](NC(=O)[C@H](C)NC(=O)[C@H](C)NC(=O)[C@H](CCC(N)=O)NC(=O)CNC(=O)[C@H](CCC(=O)O)NC(=O)[C@H](CC(C)C)NC(=O)[C@H](Cc1ccc(O)cc1)NC(=O)[C@H](CO)NC(=O)[C@H](CO)NC(=O)[C@@H](NC(=O)[C@H](CC(=O)O)NC(=O)[C@H](CO)NC(=O)[C@@H](NC(=O)[C@H](Cc1ccccc1)NC(=O)[C@@H](NC(=O)CNC(=O)[C@H](CCC(=O)O)NC(=O)[C@H](C)NC(=O)[C@@H](N)Cc1cnc[nH]1)[C@@H](C)O)[C@@H](C)O)C(C)C)C(=O)N[C@@H](CCC(=O)O)C(=O)N[C@@H](Cc1ccccc1)C(=O)N[C@H](C(=O)N[C@@H](C)C(=O)N[C@@H](Cc1c[nH]c2ccccc12)C(=O)N[C@@H](CC(C)C)C(=O)N[C@H](C(=O)N[C@@H](CCCNC(=N)N)C(=O)NCC(=O)N[C@@H](CCCNC(=N)N)C(=O)NCC(=O)O)C(C)C)[C@@H](C)CC)C(=O)O [Liraglutide]
change in mean FLT-uptake in pancreatic tissue ([3]; after four weeks): +0.08 | change in pancreatic volume ([3]; baseline to six weeks, MRI): +0.2 cm^3 | change in maximum FLT-uptake ([3]; titration period): +0.3

CCOC(=O)N1CCC(CN(Cc2ccc(Cl)cc2)Cc2ccc([N+](=O)[O-])s2)C1 (stereo not shown) [SR9009]
decrease of glucose-stimulated insulin secretion (Rev-erbα; INS-1E cells and human islets): 70%

C[C@H](NC(=O)Cc1cc(F)cc(F)c1)C(=O)N[C@H](C(=O)OC(C)(C)C)c1ccccc1 [DAPT]
IL-17A secretion (Notch pathway): significantly inhibited

O=C1NC(=O)/C(=C/c2ccc3c(c2)OC(F)(F)O3)S1 [AS604850]
reduction of F-actin depolymerisation by GIP stimulation (Arrb2+/+ beta cells): ~ 30%

O=C(COc1ccc(C(=O)c2ccccc2)cc1)NC1CCN(Cc2ccccc2)CC1 [AdipoRon]
HFD-induced weight gain (adiponectin receptor): reduced

C[C@H](CCC(=O)NCCS(=O)(=O)O)[C@H]1CC[C@H]2[C@@H]3[C@H](O)C[C@@H]4C[C@H](O)CC[C@]4(C)[C@H]3C[C@H](O)[C@]12C [TCA, taurocholic acid]
plasma glucose iAUC 0-180 min [4]: 568 ± 38 mmol·min/L

Clc1cccc(Cl)c1CSc1nnc(-c2cnccn2)s1 [yoda1]
increase of insulin secretion (Piezo1 [5]; glucose alone almost 3-fold): ~ 7 fold

OC[C@H]1O[C@@H](c2ccc(Cl)c(Cc3ccc(O[C@H]4CCOC4)cc3)c2)[C@H](O)[C@@H](O)[C@@H]1O [empagliflozin]
hypothalamic blood flow response to intranasal insulin [6]: significant insulin-induced decrease | left ventricular mass index (LVMI) [7]: 111,1 g/m2 | plasma glucose, fructosamine, glycated albumin and UACR [8]: decreased | systolic blood pressure, empagliflozin vs dapagliflozin ([9]; CI -2.35 to -0.12): -1.24 mmHg | diastolic blood pressure, mean difference versus placebo ([9]; network meta-analysis): -1.73 mmHg | body weight ([10]; 10mg/kg, 8 weeks, HFD 49.5 ± 2.8): 41.2 ± 1.5 g | fat mass ([10]; HFD 17.6 ± 3.4): 10.7 ± 2.6 g | AUC insulin ([10]; HFD 9617± 242): 6263 ± 337 | AUC glucose ([10]; HFD 38739± 1750): 27714 ± 1052

CC#CCn1c(N2CCC[C@@H](N)C2)nc2c1c(=O)n(Cc1nc(C)c3ccccc3n1)c(=O)n2C [linagliptin]
hypoglycaemia rates vs glimepiride (CAROLINA trial): significantly lower

CC(=O)C=O [MGO, methylglyoxal]
impairment of tube formation capacity [11]: ~ 70% | impairment of cell migration ([11]; transwell assay): ~ 30% | increase of circulating neutrophils vs PBS ([12]; 25μg iv bolus, after 10 min): 7 fold | increase of hepatic neutrophils ([12]; 10 min post injection): 9 fold | decrease of CD11b expression in the aorta ([12]; after 10 min): 19.9 fold | macrophage numbers in the liver ([12]; after 72h, control 24.2±6.8): 35.7±6.5 macrophages per microscopic view

GsMTx4
reduction of insulin release (Piezo1 [5]): > 30% | reduction of amplitude of glucose-induced [Ca2+]i oscillations (Piezo1 [13]): ~ 80%

CC(C)OC(=O)C(C)(C)Oc1ccc(C(=O)c2ccc(Cl)cc2)cc1 [Fenofibrate]
CAN outcome OR [14]: 0.91

dulaglutide
MACE-3 hazard ratio vs placebo [15]: 0.88 | body weight loss vs vehicle [16]: -2.5%

CC/C=C\C/C=C\C/C=C\C/C=C\C/C=C\C/C=C\CCC(=O)O [DHA, docosahexaenoic acid]
DMOG-induced abnormalities (HIF, VEGF, ZO-1, vimentin, migration) [17]: fully prevented

insulin detemir [IDet]
risk of major congenital malformations, perinatal or neonatal deaths vs other basal insulin [18]: not associated with excess risk

Cc1ccc([C@@H]2O[C@H](CO)[C@@H](O)[C@H](O)[C@H]2O)cc1Cc1ccc(-c2ccc(F)cc2)s1 [CANA, canagliflozin]
HHF alone HR vs placebo (CREDENCE trial; 95% CI 0.47-0.80): 0.61 | HHF/CV death HR vs placebo (CREDENCE trial; 95% CI 0.57, 0.83, median 2.6 years): 0.69 | reduction of risk of HHF/CV death (CREDENCE trial; overall population): 31% | participants with >30% decline [19]: 4%

CCOC(=O)C1Cc2ccccc2CN1C(=O)c1ccc(SC)s1 (stereo not shown) [SR8278]
attenuation of beta-cell apoptosis (Rev-erbα; glucotoxicity or cytokines, antagonist or siRNA): ~ 30%

CCOc1ccc(Cc2cc([C@@H]3O[C@H](CO)[C@@H](O)[C@H](O)[C@H]3O)ccc2Cl)cc1 [DAPA, dapagliflozin]
hepatic uptake of fatty acids vs placebo ([20]; 10 mg/day): increased | plasma NT-proBNP levels [20]: unaffected

NC(=O)c1ncn([C@@H]2O[C@H](COP(=O)(O)O)[C@@H](O)[C@H]2O)c1N [AICAR, 5-aminoimidazole-4-carboxamide ribonucleotide]
DMOG-induced abnormalities (HIF, VEGF, ZO-1, vimentin, migration) [17]: fully prevented

CC(O)CC(=O)O (stereo not drawn) [Beta-hydroxybutyrate, beta-hydroxybutyrate]
increase in heart rate vs placebo ([21]; n=17): 13.7 ± 1.2 bpm | beta-hydroxybutyrate levels during infusion ([21]; placebo 0.1 ± 0.6): 2.4 ± 0.6 mM

sacubitril / valsartan [sacubitril/valsartan]
increase of postprandial glucagon levels (iAUC0-240 min) (neprilysin [22]): 2.7 fold
